Reference: ChEMBL document CHEMBL1144718, “Novel 3-aroylpyrazolo[5,1-c][1,2,4]benzotriazine 5-oxides 8-substituted, ligands at GABAA/benzodiazepine receptor complex: synthesis, pharmacological and molecular modeling studies” (Bioorg Med Chem, 2008)
Values belong to the compound of their own block, whether it stands above or below them. Calls of active or inactive are those of the source. The rule behind the calls is not given here.

Assays:
[1] = Displacement of [3H]flumazenil from GABAA/BzR complex in bovine cerebral cortex membrane; format: cell membranes, Bos taurus
Summary of the method: (§1)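 Bovine cerebral cortex membranes in 50 mM Tris-citrate pH 7.4 incubated with [3H]Ro15-1788 (1–2 nM) for 1 h at 4 °C to equilibrium; nonspecific binding with 10^-5 M diazepam; DMSO ≤1%. Ki from ≥6 concentrations (10^-9–10^-5 M) by curve fitting and Cheng–Prusoff; percent inhibition at 10 µM; five determinations, triplicate.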

[2] = system: Mus musculus; experiment: Effect on motor coordination in CD1 Albino mouse assessed as number of falls in 30 secs at 3 mg/kg, po after 30 mins by rotarod test; format: functional
Summary of the method: (§2)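 Rota-rod at 16 rpm in male CD-1 mice after po dosing in 1% CMC; number of falls in 30 s counted at 15, 30, 45 and 60 min post-administration.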

[3] = system: Mus musculus; experiment: Effect on motor coordination in CD1 Albino mouse assessed as number of falls in 30 secs at 10 mg/kg, po after 30 mins by rotarod test relative to control; format: functional; summary of the method: as §2
[4] = system: Mus musculus; experiment: Effect on motor coordination in CD1 Albino mouse assessed as number of falls in 30 secs at 30 mg/kg, po after 30 mins by rotarod test relative to control; format: functional; summary of the method: as §2
[5] = system: Mus musculus; experiment: Anticonvulsant activity against pentylenetetrazole-induced seizure in CD1 Albino mouse assessed as shock latency at 3 mg/kg, po after 30 mins; format: functional
Summary of the method: (§3)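 Male CD-1 mice (22–24 g), compound suspended in 1% CMC (sonicated) given po in 10 ml/kg; 30 min later PTZ 90 mg/kg sc (in saline). Latency (s) to shock and to convulsions recorded; clonic generalized convulsions counted over 30 min.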

[6] = system: Mus musculus; experiment: Anticonvulsant activity against pentylenetetrazole-induced seizure in CD1 Albino mouse assessed as shock latency at 10 mg/kg, po after 30 mins; format: functional; summary of the method: as §3
[7] = system: Mus musculus; experiment: Anticonvulsant activity against pentylenetetrazole-induced seizure in CD1 Albino mouse assessed as shock latency at 30 mg/kg, po after 30 mins; format: functional; summary of the method: as §3
[8] = system: Mus musculus; experiment: Sedative activity in CD1 albino mouse assessed as reduction of spontaneous motility at 3 mg/kg, po after 30 mins by hole-board test; format: functional, organism-based; parameters: dose 3 mg/kg
Summary of the method: (§4)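 Hole-board: male CD-1 mice given compound po (1% CMC) and placed individually on the board 30 min later, free to explore panel and holes for 5 min; spontaneous motility and exploration (panel and hole movements) scored.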

[9] = system: Mus musculus; experiment: Sedative activity in CD1 albino mouse assessed as reduction of spontaneous motility at 10 mg/kg, po after 30 mins by hole-board test; format: functional, organism-based; parameters: dose 10 mg/kg; summary of the method: as §4
[10] = system: Mus musculus; experiment: Sedative activity in CD1 albino mouse assessed as reduction of spontaneous motility at 30 mg/kg, po after 30 mins by hole-board test; format: functional, organism-based; parameters: dose 30 mg/kg; summary of the method: as §4
[11] = system: Mus musculus; experiment: Sedative activity in CD1 albino mouse assessed as reduction of explorative activity at 3 mg/kg, po after 30 mins by hole-board test; format: functional, organism-based; parameters: dose 3 mg/kg; summary of the method: as §4
[12] = system: Mus musculus; experiment: Sedative activity in CD1 albino mouse assessed as reduction of explorative activity at 10 mg/kg, po after 30 mins by hole-board test; format: functional, organism-based; parameters: dose 10 mg/kg; summary of the method: as §4
[13] = system: Mus musculus; experiment: Sedative activity in CD1 albino mouse assessed as reduction of explorative activity at 30 mg/kg, po after 30 mins by hole-board test; format: functional, organism-based; parameters: dose 30 mg/kg; summary of the method: as §4
[14] = system: Mus musculus; experiment: Anxiolytic effect in CD1 albino mouse at 10 mg/kg, po after 30 mins by light-dark box test; format: functional, organism-based; parameters: dose 10 mg/kg
Summary of the method: (§5)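 Male CD-1 mice (22–24 g); test agent po in 1% CMC, 30 min before a light/dark box session; time (s) spent in the illuminated compartment measured. Means ± SEM of 14–21 mice.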

[15] = system: Mus musculus; experiment: Anxiolytic effect in CD1 albino mouse at 3 mg/kg, po after 30 mins by light-dark box test; format: functional, organism-based; parameters: dose 3 mg/kg; summary of the method: as §5
[16] = organism: Mus musculus; experiment: Reversal of anxiolytic effect in CD1 albino mouse by light-dark box test in presence of flumazenil; format: functional, organism-based
Summary of the method: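 Light/dark box in male CD-1 mice: compound po (1% CMC) 30 min before test, with flumazenil given ip at […] in saline; time (s) in illuminated compartment recorded. Means ± SEM of 14–21 mice.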

[17] = system: Mus musculus; experiment: Increase in learning and memory performance in CD1 albino mouse at 3 mg/kg, po after 24 hrs by passive avoidance test; format: functional, organism-based; parameters: dose 3 mg/kg
Summary of the method: (§6)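 Passive avoidance in male CD-1 mice treated po 30 min before training; retention tested 24 h later. Latency to enter the dark compartment measured, maximum 60 s (training) and 180 s (retention). Means ± SEM of 15–18 mice.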

[18] = system: Mus musculus; experiment: Increase in learning and memory performance in CD1 albino mouse at 10 mg/kg, po after 24 hrs by passive avoidance test; format: functional, organism-based; parameters: dose 10 mg/kg; summary of the method: as §6
[19] = system: Mus musculus; experiment: Effect on ethanol-induced sleeping time in CD1 Albino mouse assessed as increase in duration of loss of righting reflex at 3 mg/kg, po after 30 mins; format: functional, organism-based; parameters: dose 3 mg/kg
Summary of the method: (§7)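 Male CD-1 mice dosed po (1% CMC suspension); ethanol 4 g/kg ip given 30 min after the compound. Sleep time taken as duration of loss of righting reflex, end-point 150 min.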

[20] = system: Mus musculus; experiment: Effect on ethanol-induced sleeping time in CD1 Albino mouse assessed as increase in duration of loss of righting reflex at 10 mg/kg, po after 30 mins; format: functional, organism-based; parameters: dose 10 mg/kg; summary of the method: as §7
[21] = system: Mus musculus; experiment: Effect on ethanol-induced sleeping time in CD1 Albino mouse assessed as increase in duration of loss of righting reflex at 30 mg/kg, po after 30 mins; format: functional, organism-based; parameters: dose 30 mg/kg; summary of the method: as §7
[22] = system: Mus musculus; experiment: Anticonvulsant activity against pentylenetetrazole-induced seizure in CD1 Albino mouse assessed as convulsant latency at 3 mg/kg, po after 30 mins; format: functional; summary of the method: as §3
[23] = system: Mus musculus; experiment: Anticonvulsant activity against pentylenetetrazole-induced seizure in CD1 Albino mouse assessed as convulsant latency at 10 mg/kg, po after 30 mins; format: functional; summary of the method: as §3
[24] = system: Mus musculus; experiment: Anticonvulsant activity against pentylenetetrazole-induced seizure in CD1 Albino mouse assessed as convulsant latency at 30 mg/kg, po after 30 mins; format: functional; summary of the method: as §3
[25] = organism: Bos taurus; experiment: Displacement of [3H]flumazenil from GABAA/BzR complex in bovine cerebral cortex membrane at 10 uM; format: cell membranes; summary of the method: as §1

SMILES: Cn1cccc1C(=O)c1cnn2c1n[n+]([O-])c1ccc(Cl)cc12
Ki [1]: 5.2 µM

SMILES: O=C(c1ccc[nH]1)c1cnn2c1nnc1ccc(Cl)cc12
Ki [1]: 1.94 µM

SMILES: COc1ccccc1C(=O)c1cnn2c1n[n+]([O-])c1ccc(Cl)cc12
Ki [1]: 4.2 µM

SMILES: O=C(c1ccc2c(c1)OCO2)c1cnn2c1n[n+]([O-])c1ccc(Cl)cc12
Ki [1]: 2.9 µM

SMILES: O=Cc1cnn2c1n[n+]([O-])c1ccc(Cl)cc12
inhibition [25]: 64%

SMILES: CCOc1ccc2c(c1)n1ncc(C(=O)c3cccn3C)c1n[n+]2[O-]
Ki [1]: 0.819 µM

SMILES: CC(=O)c1cnn2c1n[n+]([O-])c1ccc(Cl)cc12
Ki [1]: 0.551 µM

Further lines, with some results ahead:

Ki [1]: 0.004 µM
SMILES: O=C(c1ccc[nH]1)c1cnn2c1n[n+]([O-])c1ccc(Cl)cc12
Activity [2]: 0.6 count
Activity [3]: 1.2 count
Activity [4]: 0.8 count
Activity [5]: 297.5 s
Activity [6]: 264.7 s
Activity [7]: 329.6 s
Activity [8]: inactive
Activity [9]: inactive
Activity [10]: Active
Activity [11]: inactive
Activity [12]: inactive
Activity [13]: Active
Activity [14]: Active
Activity [15]: inactive
Activity [16]: inactive
Activity [17]: Active
Activity [18]: Active
Activity [19]: Active
Activity [20]: Active
Activity [21]: Active
Activity [22]: 498.8 s
Activity [23]: 647.8 s
Activity [24]: 535.2 s

Ki [1]: 2 µM
SMILES: CCOc1ccc2c(c1)n1ncc(C(=O)c3cccnc3)c1n[n+]2[O-]

Ki [1]: 0.121 µM
SMILES: O=C(c1ccsc1)c1cnn2c1n[n+]([O-])c1ccc(Cl)cc12

Ki [1]: 0.053 µM
SMILES: CC(=O)c1cnn2c1n[n+]([O-])c1ccc(Oc3ccccc3)cc12

Ki [1]: 0.072 µM
SMILES: O=C(c1ccco1)c1cnn2c1n[n+]([O-])c1ccc(Cl)cc12

Ki [1]: 0.062 µM
SMILES: O=C(c1cccs1)c1cnn2c1n[n+]([O-])c1ccc(Cl)cc12

Ki [1]: 2.4 µM
SMILES: O=C(c1cccnc1)c1cnn2c1n[n+]([O-])c1ccc(Cl)cc12

Ki [1]: 1.24 µM
SMILES: COc1ccc(C(=O)c2cnn3c2n[n+]([O-])c2ccc(Cl)cc23)cc1
